Data reported in ChEMBL document CHEMBL1123794, “Synthesis, conformation, and dopaminergic activity of 5,6-ethano-bridged derivatives of selective dopaminergic 3-benzazepines” (J Med Chem, 1987).

What was measured:
[1] = target: D(1A) dopamine receptor (Rattus norvegicus) (UniProt P18901); assay: Inhibitory activity against Dopamine receptor D1 by displacement of [3H]fenoldopam from homogenated rat striatum
[2] = Tested for dopamine-sensitive adenylate cyclase stimulation; assay type: functional
[3] = Tested for dopamine-sensitive adenylate cyclase stimulation expressed as %DA stimulation at 10 uM; assay type: functional
[4] = target: D(2) dopamine receptor (Bos taurus) (UniProt P20288); assay: Inhibitory activity against Dopamine receptor D2 by displacement of [3H]spiroperidol from bovine pituitary at 10 uM
Sequence of D(2) dopamine receptor (Bos taurus) (P20288 whole entry): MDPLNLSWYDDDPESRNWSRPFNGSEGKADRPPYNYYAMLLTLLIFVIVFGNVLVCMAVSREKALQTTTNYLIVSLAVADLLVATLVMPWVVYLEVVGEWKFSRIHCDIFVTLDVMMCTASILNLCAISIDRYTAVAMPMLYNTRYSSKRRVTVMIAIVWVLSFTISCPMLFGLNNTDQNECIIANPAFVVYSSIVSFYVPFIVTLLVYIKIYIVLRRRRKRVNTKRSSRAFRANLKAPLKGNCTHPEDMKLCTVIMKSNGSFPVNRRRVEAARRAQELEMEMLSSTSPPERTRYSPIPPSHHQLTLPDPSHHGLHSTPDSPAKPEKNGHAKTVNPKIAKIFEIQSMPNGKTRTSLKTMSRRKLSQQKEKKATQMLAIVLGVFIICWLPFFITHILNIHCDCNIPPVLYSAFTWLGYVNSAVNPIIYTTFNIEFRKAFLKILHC

[5] = Tested for dopamine-sensitive adenylate cyclase stimulation expressed as ED50; assay type: functional
How it was run: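 EC50 is the concentration giving 50% of the maximal adenylate cyclase stimulation attainable with that same compound.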

Sequence of D(1A) dopamine receptor (Rattus norvegicus) (P18901 whole entry): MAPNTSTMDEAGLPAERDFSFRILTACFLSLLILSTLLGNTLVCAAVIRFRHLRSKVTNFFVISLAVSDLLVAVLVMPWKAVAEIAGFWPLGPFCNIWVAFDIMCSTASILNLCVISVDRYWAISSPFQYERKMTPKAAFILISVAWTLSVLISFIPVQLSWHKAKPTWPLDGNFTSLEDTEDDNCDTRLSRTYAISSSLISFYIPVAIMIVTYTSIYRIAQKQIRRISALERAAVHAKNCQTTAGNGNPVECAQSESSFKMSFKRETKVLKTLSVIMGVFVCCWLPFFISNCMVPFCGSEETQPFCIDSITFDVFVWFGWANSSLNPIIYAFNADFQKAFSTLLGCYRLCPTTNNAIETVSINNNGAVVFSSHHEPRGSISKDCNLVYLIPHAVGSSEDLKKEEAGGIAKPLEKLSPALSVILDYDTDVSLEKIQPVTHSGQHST

K bind [1] [µM]	Control [2] [%]	DA stim [3] [%]	inhibition [4] [%]	ED50 [5] [nM]	SMILES
1.22	20	15	0		Oc1cc2c3c(c1O)CC[C@H]3CNC[C@@H]2c1ccccc1
				3500	NCCc1ccc(O)c(O)c1
0.024		62	14	430	Oc1cc2c3c(c1O)CC[C@@H]3CNC[C@@H]2c1ccccc1
0.0051		66		63	Oc1cc2c(cc1O)[C@@H](c1ccccc1)CNCC2
